Laboratory results from ChEMBL document CHEMBL2016555, “4-Methoxy-N-[2-(trifluoromethyl)biphenyl-4-ylcarbamoyl]nicotinamide: A Potent and Selective Agonist of S1P1” (ACS Med Chem Lett, 2011).
Values after ≈ are worked out from the molar mass of the structure shown. Values belong to the compound of their own block, whether it stands above or below them.

Columns and labels:
[1] = Solubility of the compound in simulated intestinal fluid; assay type: physicochemical
[2] = Efflux ratio of apparent permeability across pig LLC-PK1 cells; assay type: ADME, cell-based, Sus scrofa
Outline: (§1)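 Permeability across porcine proximal tubule LLC-PK1 cell monolayers; apparent permeability (Papp) and efflux ratio determined.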

[3] = Solubility of the compound in 0.01 M aqueous HCl; assay type: physicochemical
[4] = molecular target: T1, Sphingosine 1-phosphate receptor 1 (Homo sapiens, UniProt P21453); assay: Agonist activity at human S1P1 expressed in U2OS cells coexpressing eGFP assessed as receptor internalization after 1 hr by microscopic analysis relative to 1-(4-(6-benzylbenzofuran-2-yl)-3-fluorobenzyl)azetidine-3-carboxylic acid; assay type: functional, cell-based
Outline: (§2)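 Human S1P1–eGFP fusion protein expressed in U2OS cells; agonism read as receptor internalization; EC50 derived, efficacy expressed relative to 1-(4-(6-benzylbenzofuran-2-yl)-3-fluorobenzyl)azetidine-3-carboxylic acid at 1.0 μM.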

[5] = molecular target: T1, Sphingosine 1-phosphate receptor 1; assay: Agonist activity at human S1P1 expressed in U2OS cells coexpressing eGFP assessed as receptor internalization after 1 hr by microscopic analysis; assay type: functional, cell-based; outline: as §2
[6] = Apparent permeability across pig LLC-PK1 cells; assay type: ADME, cell-based, Sus scrofa; outline: as §1
Rattus norvegicus [7] = assay: Immunosuppressive activity in Lewis rat assessed as change in peripheral lymphocyte count at 1 mg/kg, po after 24 hrs relative to vehicle treated control; assay type: functional
Outline: (§3)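 Female Lewis rats (N = 5/group) given one oral dose of 1 mg/kg (20% captisol, 1% HPMC, 1% pluronic F68, pH 2.1 with MSA); blood lymphocyte count and total plasma compound measured at 24 h; POC vs vehicle, ANOVA/Dunnett's test.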

[8] = Solubility of the compound in phosphate buffer saline at pH 7.4; assay type: physicochemical; details: phosphate buffered saline
[9] = Intrinsic clearance in rat liver microsomes after 30 mins; assay type: ADME, Microsome; details: read-out: CLH
Plasma = assay: (§4) Plasma concentration in Lewis rat at 1 mg/kg, po at 24 hrs; assay type: ADME, organism-based; design: dose 1 mg/kg, route oral; details: in vivo, 24 h, BLD = below limit of detection; outline: as §3
[10] = as §4; assay type: ADME, organism-based; design: dose 1 mg/kg, route oral; details: Lewis, plasma; outline: as §3
[11] = Plasma protein binding in Sprague-Dawley rat in vitro by ultracentrifugation; details: read-out: PPB (converted)
[12] = molecular target: Sphingosine 1-phosphate receptor 2 (Homo sapiens, UniProt O95136); assay: Agonist activity at human S1P2 expressed in CHO-K1 cells coexpressing Gq/i5 assessed as intracellular calcium release by fluorimetry; assay type: functional, cell-based
Outline: (§5)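 CHO-K1 cells expressing the human S1P receptor subtype plus chimeric Gq/i5; Ca2+ mobilization measured; efficacy relative to S1P at 0.20 μM; compounds not reaching >10% of control activity reported as > highest concentration tested.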

Rattus norvegicus [13] = assay: Toxicity in Sprague-Dawley rat assessed as increase in cholesterol level at 200 mg/kg, po administered qd for 4 days; assay type: organism-based; design: dose 200 mg/kg, route oral; details: in vivo, 96 h
Outline: (§6)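 Male Sprague-Dawley rats, N = 3/group, dosed orally once daily for 4 days at 50 or 200 mg/kg. Endpoints were mortality, clinical signs, body weight, and clinical chemistry including total bilirubin and cholesterol.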

Rattus norvegicus [14] = assay: Toxicity in Sprague-Dawley rat assessed as increase in bilirubin level at 50 mg/kg, po administered qd for 4 days; assay type: organism-based; design: dose 50 mg/kg, route oral; details: in vivo, 96 h; outline: as §6
Rattus norvegicus [15] = assay: Toxicity in Sprague-Dawley rat assessed as weight loss at 50 mg/kg, po administered qd for 4 days; assay type: organism-based; design: dose 50 mg/kg, route oral; details: in vivo, 96 h; outline: as §6
[16] = molecular target: T2, Sphingosine 1-phosphate receptor 5 (Homo sapiens, UniProt Q9H228); assay: Agonist activity at human S1P5 expressed in CHO-K1 cells coexpressing Gq/i5 assessed as calcium mobilization-induced bioluminescence change measured for 90 secs by fluorimetry relative to S1P; assay type: functional, cell-based; outline: as §5
[17] = molecular target: T3, Sphingosine 1-phosphate receptor 4 (Homo sapiens, UniProt O95977); assay: Agonist activity at human S1P4 expressed in CHO-K1 cells coexpressing Gq/i5 assessed as calcium mobilization-induced bioluminescence change after measured for 90 secs by fluorimetry; assay type: functional, cell-based
T3 sequence (O95977 whole entry): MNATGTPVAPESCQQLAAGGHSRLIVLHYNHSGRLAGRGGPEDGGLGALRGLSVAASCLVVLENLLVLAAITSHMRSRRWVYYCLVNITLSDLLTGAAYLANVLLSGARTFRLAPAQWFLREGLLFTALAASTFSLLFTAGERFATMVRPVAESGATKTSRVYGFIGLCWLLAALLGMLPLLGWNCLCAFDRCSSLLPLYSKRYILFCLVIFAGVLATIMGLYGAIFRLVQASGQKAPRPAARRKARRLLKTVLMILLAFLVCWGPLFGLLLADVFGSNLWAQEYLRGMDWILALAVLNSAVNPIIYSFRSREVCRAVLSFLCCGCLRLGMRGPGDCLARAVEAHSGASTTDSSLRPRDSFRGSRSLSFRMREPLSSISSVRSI

Rattus norvegicus [18] = assay: AUC (0 to 48 hrs) in Sprague-Dawley rat at 100 mg/kg, po; assay type: ADME, organism-based, Plasma; design: time < 48 hr, dose 100 mg/kg, route oral; details: in vivo
Rattus norvegicus [19] = assay: Toxicity in Sprague-Dawley rat assessed as adverse clinical signs at 200 mg/kg, po administered qd for 4 days; assay type: organism-based; design: dose 200 mg/kg, route oral; details: in vivo, 96 h; outline: as §6
Rattus norvegicus [20] = assay: Toxicity in Sprague-Dawley rat assessed as increase in bilirubin level at 200 mg/kg, po administered qd for 4 days; assay type: organism-based; design: dose 200 mg/kg, route oral; details: in vivo, 96 h; outline: as §6
[21] = Half life in Sprague-Dawley rat at 1 mg/kg, iv; assay type: ADME, organism-based; design: dose 1 mg/kg, route intravenous; details: in vivo
[22] = molecular target: T2, Sphingosine 1-phosphate receptor 5; assay: Agonist activity at human S1P5 expressed in CHO-K1 cells coexpressing Gq/i5 assessed as calcium mobilization-induced bioluminescence change measured for 90 secs by fluorimetry; assay type: functional, cell-based; outline: as §5
[23] = molecular target: Sphingosine 1-phosphate receptor 3 (Homo sapiens, UniProt Q99500); assay: Agonist activity at human S1P3 expressed in CHO-K1 cells coexpressing Gq/i5 assessed as intracellular calcium release by fluorimetry; assay type: functional, cell-based; outline: as §5
[24] = Plasma concentration in Lewis rat at 3 mg/kg, po at 24 hrs; assay type: ADME, organism-based; design: dose 3 mg/kg, route oral
Outline: (§7)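 Female Lewis rats dosed orally once at 0.30, 1.0 or 3.0 mg/kg (N = 5; 3.0 mg/kg group N = 3) in 20% HPBCD, 1% HPMC, 1% pluronic F68, pH 2.1 with MSA; blood lymphocytes and plasma concentration at 24 h; ANOVA/Dunnett's vs vehicle.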

[25] = molecular target: Voltage-gated inwardly rectifying potassium channel KCNH2 (Homo sapiens, UniProt Q12809); assay: Inhibition of human ERG
[26] = AUC (0 to 48 hrs) in Sprague-Dawley rat at 1 mg/kg, iv; assay type: ADME, organism-based; design: time < 48 hr, dose 1 mg/kg, route intravenous; details: plasma
PXR (NR1I2) = molecular target: T4, PXR (NR1I2) (Homo sapiens, UniProt O75469); assay: Induction of human PXR at 10 uM relative to control; details: read-out: Activity
T4 sequence (O75469 whole entry): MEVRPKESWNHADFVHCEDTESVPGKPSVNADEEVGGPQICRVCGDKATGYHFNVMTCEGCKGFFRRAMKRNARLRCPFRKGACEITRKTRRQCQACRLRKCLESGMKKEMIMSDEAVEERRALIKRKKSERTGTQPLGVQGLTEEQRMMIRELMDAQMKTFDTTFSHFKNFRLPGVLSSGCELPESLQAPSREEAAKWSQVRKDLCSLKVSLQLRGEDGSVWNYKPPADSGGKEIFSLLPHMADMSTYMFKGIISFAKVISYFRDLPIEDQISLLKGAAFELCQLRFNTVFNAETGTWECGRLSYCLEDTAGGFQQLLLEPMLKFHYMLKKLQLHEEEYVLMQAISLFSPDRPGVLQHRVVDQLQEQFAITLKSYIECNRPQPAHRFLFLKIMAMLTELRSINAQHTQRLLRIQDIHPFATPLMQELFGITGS

[27] = AUC (0 to 48 hrs) in Sprague-Dawley rat at 3 mg/kg, po; assay type: ADME, organism-based; design: time < 48 hr, dose 3 mg/kg, route oral; details: plasma
Rattus norvegicus [28] = assay: Immunosuppressive activity in po dosed Lewis rat assessed as change in peripheral lymphocyte count at 3 mg/kg, po after 24 hrs relative to vehicle treated control; assay type: functional; outline: as §7
[29] = Volume of distribution at steady state in Sprague-Dawley rat at 1 mg/kg, iv; assay type: ADME, organism-based; design: dose 1 mg/kg, route intravenous; details: in vivo, read-out: Vdss
Rattus norvegicus [30] = assay: Toxicity in Sprague-Dawley rat assessed as mortality at 50 mg/kg, po administered qd for 4 days; assay type: organism-based; design: dose 50 mg/kg, route oral; details: in vivo, 96 h; outline: as §6
Rattus norvegicus [31] = assay: Immunosuppressive activity in po dosed Lewis rat assessed as change in peripheral lymphocyte count after 24 hrs relative to vehicle treated control; assay type: functional, organism-based; outline: as §7
Rattus norvegicus [32] = assay: Toxicity in Sprague-Dawley rat assessed as clinical signs at 50 mg/kg, po administered qd for 4 days; assay type: organism-based; design: dose 50 mg/kg, route oral; details: in vivo, 96 h; outline: as §6
Rattus norvegicus [33] = assay: Toxicity in Sprague-Dawley rat assessed as weight loss at 200 mg/kg, po administered qd for 4 days; assay type: organism-based; design: dose 200 mg/kg, route oral; details: in vivo, 96 h; outline: as §6
[34] = Plasma concentration in Lewis rat at 0.3 mg/kg, po at 24 hrs; assay type: ADME, organism-based; design: dose 0.3 mg/kg, route oral; outline: as §7
Cytochrome P450 2D6 = Cytochrome P450 2D6 (Homo sapiens, UniProt P10635); assay: Inhibition of human CYP2D6; assay type: ADME
Rattus norvegicus [35] = assay: Toxicity in Sprague-Dawley rat assessed as mortality at 200 mg/kg, po administered qd for 4 days; assay type: organism-based; design: dose 200 mg/kg, route oral; details: in vivo, 96 h; outline: as §6
[36] = Clearance in Sprague-Dawley rat at 1 mg/kg, iv; assay type: ADME, organism-based; design: dose 1 mg/kg, route intravenous; details: in vivo
[37] = Bioavailability in Sprague-Dawley rat at 3 mg/kg, po and 1 mg/kg, iv; assay type: ADME, organism-based; details: in vivo

T1 sequence (P21453 whole entry, the tested form may be a part): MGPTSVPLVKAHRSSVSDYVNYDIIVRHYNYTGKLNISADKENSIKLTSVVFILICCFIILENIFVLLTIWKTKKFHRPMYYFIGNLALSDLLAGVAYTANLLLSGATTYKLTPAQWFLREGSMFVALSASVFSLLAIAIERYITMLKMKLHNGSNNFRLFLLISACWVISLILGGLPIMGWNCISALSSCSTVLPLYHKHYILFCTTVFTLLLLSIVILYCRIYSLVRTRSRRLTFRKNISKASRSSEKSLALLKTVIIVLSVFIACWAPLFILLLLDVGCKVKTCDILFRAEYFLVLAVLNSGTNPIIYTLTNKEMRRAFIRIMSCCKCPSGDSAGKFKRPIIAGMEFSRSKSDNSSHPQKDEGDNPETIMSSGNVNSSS
Sphingosine 1-phosphate receptor 3, sequence (Q99500 whole entry): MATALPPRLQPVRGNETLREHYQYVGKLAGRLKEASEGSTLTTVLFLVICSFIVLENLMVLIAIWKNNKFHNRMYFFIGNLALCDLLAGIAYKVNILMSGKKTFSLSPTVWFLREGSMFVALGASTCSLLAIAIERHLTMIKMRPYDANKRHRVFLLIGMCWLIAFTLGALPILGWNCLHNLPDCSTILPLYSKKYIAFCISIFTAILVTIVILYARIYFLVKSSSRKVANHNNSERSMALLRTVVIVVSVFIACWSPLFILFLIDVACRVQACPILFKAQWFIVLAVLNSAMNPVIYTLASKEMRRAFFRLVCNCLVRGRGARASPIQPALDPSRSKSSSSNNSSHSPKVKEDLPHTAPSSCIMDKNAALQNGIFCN
T2 sequence (Q9H228 whole entry): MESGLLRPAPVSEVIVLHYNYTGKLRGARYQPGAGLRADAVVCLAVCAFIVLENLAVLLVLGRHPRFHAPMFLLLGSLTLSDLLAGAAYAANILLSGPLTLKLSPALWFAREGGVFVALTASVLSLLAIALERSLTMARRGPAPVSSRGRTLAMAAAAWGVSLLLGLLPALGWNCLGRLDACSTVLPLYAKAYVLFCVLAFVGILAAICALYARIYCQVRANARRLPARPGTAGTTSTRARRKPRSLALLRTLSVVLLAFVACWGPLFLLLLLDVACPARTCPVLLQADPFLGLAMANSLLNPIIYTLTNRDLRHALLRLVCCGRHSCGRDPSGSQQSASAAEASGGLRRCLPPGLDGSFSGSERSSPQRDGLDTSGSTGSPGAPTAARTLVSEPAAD
Sphingosine 1-phosphate receptor 2, sequence (O95136 whole entry): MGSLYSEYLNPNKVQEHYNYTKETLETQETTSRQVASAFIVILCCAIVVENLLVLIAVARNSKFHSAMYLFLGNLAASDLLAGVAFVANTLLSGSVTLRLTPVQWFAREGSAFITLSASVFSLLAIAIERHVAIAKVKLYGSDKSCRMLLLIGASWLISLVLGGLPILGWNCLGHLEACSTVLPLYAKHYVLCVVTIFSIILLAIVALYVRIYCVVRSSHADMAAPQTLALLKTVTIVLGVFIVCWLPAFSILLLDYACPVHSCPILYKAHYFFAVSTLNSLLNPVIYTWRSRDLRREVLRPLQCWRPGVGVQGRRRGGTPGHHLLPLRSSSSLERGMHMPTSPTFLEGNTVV
Voltage-gated inwardly rectifying potassium channel KCNH2, sequence (Q12809 whole entry): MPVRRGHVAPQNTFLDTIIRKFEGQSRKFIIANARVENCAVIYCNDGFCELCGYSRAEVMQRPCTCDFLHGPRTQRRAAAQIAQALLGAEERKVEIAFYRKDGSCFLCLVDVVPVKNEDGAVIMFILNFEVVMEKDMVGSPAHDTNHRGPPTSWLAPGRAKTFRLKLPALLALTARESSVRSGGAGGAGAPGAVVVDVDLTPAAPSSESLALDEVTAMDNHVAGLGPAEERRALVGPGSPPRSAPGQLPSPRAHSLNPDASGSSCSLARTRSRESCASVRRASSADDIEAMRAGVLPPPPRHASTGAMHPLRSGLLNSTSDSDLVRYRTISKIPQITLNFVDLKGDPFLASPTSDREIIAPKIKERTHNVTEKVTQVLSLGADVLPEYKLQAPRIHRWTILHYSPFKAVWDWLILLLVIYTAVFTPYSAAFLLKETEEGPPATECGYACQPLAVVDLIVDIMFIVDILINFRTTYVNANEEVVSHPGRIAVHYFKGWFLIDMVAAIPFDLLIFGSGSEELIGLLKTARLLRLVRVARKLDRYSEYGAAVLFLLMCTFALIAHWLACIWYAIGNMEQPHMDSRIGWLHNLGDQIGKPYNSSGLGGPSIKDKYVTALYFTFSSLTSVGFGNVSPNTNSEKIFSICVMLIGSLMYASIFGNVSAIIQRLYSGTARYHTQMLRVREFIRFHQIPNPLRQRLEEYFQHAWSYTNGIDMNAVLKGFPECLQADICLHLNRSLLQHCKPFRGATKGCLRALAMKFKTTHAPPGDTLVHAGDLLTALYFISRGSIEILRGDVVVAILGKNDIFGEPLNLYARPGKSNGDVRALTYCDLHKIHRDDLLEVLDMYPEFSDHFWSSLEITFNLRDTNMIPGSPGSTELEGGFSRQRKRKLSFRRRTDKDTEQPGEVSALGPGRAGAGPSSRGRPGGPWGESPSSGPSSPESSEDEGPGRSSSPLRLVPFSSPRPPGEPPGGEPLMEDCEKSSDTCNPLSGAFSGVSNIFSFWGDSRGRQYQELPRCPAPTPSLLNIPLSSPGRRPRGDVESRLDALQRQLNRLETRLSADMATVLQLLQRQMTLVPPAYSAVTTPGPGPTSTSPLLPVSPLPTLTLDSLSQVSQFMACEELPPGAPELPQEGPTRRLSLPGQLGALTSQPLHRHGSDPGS
Cytochrome P450 2D6, sequence (P10635 whole entry): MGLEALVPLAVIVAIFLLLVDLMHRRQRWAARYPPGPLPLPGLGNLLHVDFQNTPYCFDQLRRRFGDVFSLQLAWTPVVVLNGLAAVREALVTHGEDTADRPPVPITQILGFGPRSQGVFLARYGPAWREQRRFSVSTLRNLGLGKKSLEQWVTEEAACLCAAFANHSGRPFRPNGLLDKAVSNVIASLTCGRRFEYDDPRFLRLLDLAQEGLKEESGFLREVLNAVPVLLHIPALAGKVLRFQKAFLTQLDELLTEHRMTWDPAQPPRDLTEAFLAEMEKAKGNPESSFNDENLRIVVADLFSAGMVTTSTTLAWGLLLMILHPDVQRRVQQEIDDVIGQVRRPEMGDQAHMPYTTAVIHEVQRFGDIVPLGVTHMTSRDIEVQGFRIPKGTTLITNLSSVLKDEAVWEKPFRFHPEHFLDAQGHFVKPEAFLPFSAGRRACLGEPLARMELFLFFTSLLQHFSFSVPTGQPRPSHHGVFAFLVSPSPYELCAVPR

solubility [1]: 6.9 µg/mL (≈ 18.1 µM)
efflux ratio [2]: 1
solubility [3]: < 1 µg/mL
Efficacy [4]: 110%
EC50 [5]: 14 nM
Papp [6]: 2.1 ×10⁻⁶ cm/s
solubility [8]: < 1 µg/mL
microsomal CLint [9]: < 14 µL/min/mg
Cp (Plasma): BLD
Compound: COc1ccccc1C(=O)NC(=O)Nc1ccc(C(C)C)c(C(F)(F)F)c1
Activity (Rattus norvegicus [7]): -16%

solubility [1]: 8.5 µg/mL (≈ 20.5 µM)
efflux ratio [2]: 1.1
solubility [3]: 28 µg/mL (≈ 67.4 µM)
Efficacy [4]: 110%
EC50 [5]: 13 nM
Papp [6]: 7.4 ×10⁻⁶ cm/s
solubility [8]: 19 µg/mL (≈ 45.7 µM)
microsomal CLint [9]: 15 µL/min/mg
concentration at 24 h [10]: 13 ng/mL
Compound: COc1ccccc1C(=O)NC(=O)Nc1ccc(-c2ccccn2)c(C(F)(F)F)c1
Activity (Rattus norvegicus [7]): -14%

solubility [1]: 24 µg/mL (≈ 61.8 µM)
efflux ratio [2]: 1
solubility [3]: < 1 µg/mL
Efficacy [4]: 120%
EC50 [5]: 5.4 nM
Papp [6]: 1.2 ×10⁻⁶ cm/s
solubility [8]: < 1 µg/mL
microsomal CLint [9]: < 14 µL/min/mg
concentration at 24 h [10]: 7 ng/mL
Compound: COc1ccccc1C(=O)NC(=O)Nc1ccc(-c2ccccc2)c(C(C)C)c1
Activity (Rattus norvegicus [7]): 3%

Compound: COc1ccncc1C(=O)NC(=O)Nc1ccc(-c2ccccc2)c(C(F)(F)F)c1
fraction unbound [11]: 0.05
EC50 [12]: > 25000 nM
Activity (Rattus norvegicus [13]): Toxic
Activity (Rattus norvegicus [14]): Toxic
Activity (Rattus norvegicus [15]): Non-toxic
Efficacy [16]: 58%
EC50 [17]: > 50000 nM
AUC (Rattus norvegicus [18]): 350000 ng·h/mL
Activity (Rattus norvegicus [19]): Non-toxic
Activity (Rattus norvegicus [20]): Toxic
half-life [21]: 19 h
EC50 [22]: 4300 nM
EC50 [23]: > 25000 nM
concentration at 24 h [24]: 160 ng/mL
Efficacy [4]: 96%
IC50 [25]: > 10000 nM
AUC(0-t) at 48 h [26]: 3400 ng·h/mL
activity at 10 µM (PXR (NR1I2)): 3.7%
AUC(0-t) at 48 h [27]: 13000 ng·h/mL
Activity (Rattus norvegicus [28]): 81%
Vd [29]: 6.3 L/kg
Activity (Rattus norvegicus [30]): Non-toxic
Activity (Rattus norvegicus [31]): Dose-dependent effect
Activity (Rattus norvegicus [7]): -67%
Activity (Rattus norvegicus [32]): Non-toxic
Activity (Rattus norvegicus [33]): Non-toxic
microsomal CLint [9]: < 14 µL/min/mg
concentration at 24 h [34]: 17 ng/mL
IC50 (Cytochrome P450 2D6): > 30000 nM
Activity (Rattus norvegicus [35]): Non-toxic
clearance [36]: 4.17 mL/min/kg
bioavailability [37]: 140%

solubility [1]: 27 µg/mL (≈ 66.8 µM)
efflux ratio [2]: 1
EC50 [23]: > 25000 nM
solubility [3]: < 1 µg/mL
Efficacy [4]: 87%
EC50 [5]: 430 nM
Papp [6]: 1.8 ×10⁻⁶ cm/s
solubility [8]: < 1 µg/mL
microsomal CLint [9]: 29 µL/min/mg
Compound: COc1ccccc1C(=O)NC(=S)Nc1ccc(N2CCCCC2)c(Cl)c1
